pIC50, pKi: −log10 of the molar value.
Experiments:
Cathepsin K [1] = target: T1, Cathepsin K (Homo sapiens, UniProt P43235); test: Inhibitory activity tested against Human Cathepsin K using Z-Phe-Arg-pNA as substrate
T1 sequence (P43235 whole entry): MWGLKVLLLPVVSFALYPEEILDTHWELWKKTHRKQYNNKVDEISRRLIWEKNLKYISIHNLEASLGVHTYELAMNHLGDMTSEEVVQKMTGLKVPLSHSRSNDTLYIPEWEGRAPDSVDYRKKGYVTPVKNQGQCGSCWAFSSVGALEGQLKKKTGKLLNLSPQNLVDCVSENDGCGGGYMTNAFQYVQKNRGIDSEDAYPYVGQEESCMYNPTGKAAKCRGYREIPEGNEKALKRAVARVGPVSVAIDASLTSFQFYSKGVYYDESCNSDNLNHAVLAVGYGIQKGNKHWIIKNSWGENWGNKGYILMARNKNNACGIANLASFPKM

Cathepsin B = Cathepsin B (Homo sapiens, UniProt P07858); test: Inhibitory activity tested against Human Cathepsin B using Z-Phe-Arg-pNA as substrate
Procathepsin L = Procathepsin L (Homo sapiens, UniProt P07711); test: Inhibitory activity tested against Human Cathepsin L using Z-Phe-Arg-pNA as substrate
Sequence of Procathepsin L (P07711 whole entry): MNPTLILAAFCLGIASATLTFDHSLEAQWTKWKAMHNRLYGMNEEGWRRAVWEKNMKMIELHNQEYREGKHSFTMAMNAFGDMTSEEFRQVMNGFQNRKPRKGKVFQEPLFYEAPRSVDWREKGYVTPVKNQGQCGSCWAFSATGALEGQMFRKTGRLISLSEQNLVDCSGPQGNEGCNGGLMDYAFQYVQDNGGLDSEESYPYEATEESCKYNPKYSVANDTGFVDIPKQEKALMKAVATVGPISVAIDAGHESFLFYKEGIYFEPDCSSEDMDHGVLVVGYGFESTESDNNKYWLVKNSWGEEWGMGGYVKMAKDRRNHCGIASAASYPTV

Cathepsin K [2] = target: T1, Cathepsin K; test: Effect of 10 mM of GSH on the inhibitory activity of compound against Cathepsin K, at pH 5.5
Outline: (§1)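 Recombinant human cathepsin K IC50 with 10 mM glutathione at pH 5.5 or pH 7.0. Compounds preincubated 30 min with GSH before enzyme addition, then 30 min with enzyme before 25 μM Z-Phe-Arg-pNA. Activity read as OD increase at 405 nm. IC50 fitted to a four-parameter logistic model.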

Cathepsin K [3] = target: T1, Cathepsin K; test: Effect of 10 mM of GSH on the inhibitory activity against Cathepsin K, at pH 7; outline: as §1
Cathepsin K [4] = target: T1, Cathepsin K; test: Inhibition of Cathepsin K at pH 5.5
Outline: (§2)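 Recombinant human cathepsin K IC50 without glutathione at pH 5.5 or 7.0. Compound preincubated 30 min with enzyme, then 25 μM Z-Phe-Arg-pNA added. Activity read as OD increase at 405 nm. Percent inhibition set against a vehicle control. IC50 from a four-parameter logistic fit.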

Cathepsin K [5] = target: T1, Cathepsin K; test: Inhibition of Cathepsin K at pH 7; outline: as §2
[6] = Half life period in rat after (iv) administration; assay type: ADME, organism-based; conditions: in vivo
Outline: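 Rats dosed intravenously in PEG-200/water (3:2), dosing volume 1 mL/kg; half-life derived from mean plasma levels.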

[7] = Bioavailability after oral administration of 20 mg/kg in rat; assay type: ADME, organism-based; conditions: in vivo
Outline: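 Rats dosed orally at 20 mg/kg as a 1% methocel suspension, dosing volume 10 mL/kg; plasma levels followed over time and oral bioavailability derived.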

Cathepsin K [8] = target: T1, Cathepsin K; test: Inhibitory activity tested against Human Cathepsin K […] using gelatinase assay
Outline: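 Recombinant human cathepsin K gelatinase activity on DQ gelatin, 0.25 mg/mL final. Run in 50 mM MES pH 5.5 with 2.5 mM DTT, 2.5 mM EDTA and 10% DMSO, enzyme 2–4 nM, 30 min compound preincubation. Fluorescein release read at ex 495/em 515 nm. IC50 from a four-parameter logistic fit.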

Cathepsin K [9] = target: T1, Cathepsin K; test: Inhibitory constant against human cathepsin K
Outline: (§3)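 Slow-binding kinetics with cathepsin K (0.1 nM final, added to start the reaction) in 50 mM MES pH 5.5, 2.5 mM DTT, 2.5 mM EDTA, 10% DMSO, room temperature, stirred 1 mL cells. Z-Phe-Arg-AMC at 10-fold below Km (Km 30 μM), fluorescence ex 355/em 460 nm. Progress curves fitted for kobs; Ki, kon, koff averaged over at least three inhibitor concentrations.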

[10] = target: T2, Cathepsin K (Homo sapiens) (UniProt P43235); test: Pre-steady-state kinetic parameter for inhibition of human cathepsin K; outline: as §3
T2 sequence (whole entry): T1 sequence (P43235 whole entry)

Papain = target: T3, Papain (Carica papaya, UniProt P00784); test: Inhibitory activity tested against papain at a pH 5.5
T3 sequence (P00784 whole entry): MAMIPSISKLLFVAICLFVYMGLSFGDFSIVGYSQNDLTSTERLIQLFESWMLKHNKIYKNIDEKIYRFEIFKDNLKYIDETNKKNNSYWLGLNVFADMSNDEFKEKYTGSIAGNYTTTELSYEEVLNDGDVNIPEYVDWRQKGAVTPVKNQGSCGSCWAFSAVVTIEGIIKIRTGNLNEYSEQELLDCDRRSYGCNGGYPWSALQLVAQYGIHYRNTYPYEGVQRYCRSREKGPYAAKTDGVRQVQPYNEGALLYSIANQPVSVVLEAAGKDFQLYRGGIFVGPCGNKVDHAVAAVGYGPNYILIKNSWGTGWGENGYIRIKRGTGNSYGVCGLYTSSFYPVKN

SMILES | pIC50 (Cathepsin K [1]) | pIC50 (Cathepsin B) | pIC50 (Procathepsin L) | half-life [6] | bioavailability [7] | pIC50 (Papain) | pIC50 (Cathepsin K [2]) | pIC50 (Cathepsin K [3]) | pIC50 (Cathepsin K [4]) | pIC50 (Cathepsin K [5]) | pIC50 (Cathepsin K [8]) | pIC50 (Cathepsin K [9]) | pKi (Cathepsin K [9]) | k off [10] | k on [10]
N#CN1CCC(NC(=O)c2ccc(-c3ccccc3)cc2)C1 (stereo not given) | 6.54 | 6.52 | 6.07 |  |  |  |  |  |  |  |  |  |  |  | 
N#CN1CCC(CNS(=O)(=O)c2ccccc2)C1 (stereo not given) | 6.70 | 5.82 | 6.46 |  |  |  |  |  |  |  |  |  |  |  | 
CCN(C#N)CC | < 4.00 | < 4.00 | < 4.00 |  |  |  |  |  |  |  |  |  |  |  | 
N#CN1CCCC1 [CYANO-PYRROLIDINE] | 6.00 | 4.82 | 5.40 |  |  |  | 5.82 | 5.47 | 5.79 | 5.64 |  |  |  |  | 
N#CN1CCC(NC(=O)c2ccccc2)C1 (stereo not given) | 6.43 | 5.38 | 5.76 |  |  |  |  |  |  |  |  |  |  |  | 
N#CN1CCCC1CNS(=O)(=O)c1ccccc1 (stereo not given) | 4.92 |  | 4.94 |  |  |  |  |  |  |  |  |  |  |  | 
N#CN1CCC(NC(=O)OCc2ccccc2)C1 (stereo not given) | 7.40 | 6.70 | 7.27 |  |  |  | 7.05 | 6.82 | 7.22 | 7.30 | 7.70 | 7.40 | 6.85 | 0.0056 s⁻¹ | 67300 M⁻¹ s⁻¹
N#CN1CC(CNC(=O)C2CCCCC2)C1 |  |  |  |  |  |  | 7.57 | < 4.00 | 7.80 | 7.42 | 8.00 |  |  |  | 
N#CN1Cc2cc3ccccc3nc2C1 | 6.43 | 5.64 | 6.35 |  |  |  | 6.44 | 4.94 | 6.47 | 6.55 | 6.44 | 6.43 | 6.42 | 0.0025 s⁻¹ | 6590 M⁻¹ s⁻¹
N#CN1CCCC1CNC(=O)c1ccccc1 (stereo not given) | 4.86 | 4.12 | 4.64 |  |  |  |  |  |  |  |  |  |  |  | 

Further lines, with some results ahead:

pIC50 (Cathepsin K [1]) | pIC50 (Cathepsin B) | pIC50 (Procathepsin L) | half-life [6] | bioavailability [7] | pIC50 (Papain) | SMILES | pIC50 (Cathepsin K [2]) | pIC50 (Cathepsin K [3]) | pIC50 (Cathepsin K [4]) | pIC50 (Cathepsin K [5]) | pIC50 (Cathepsin K [8]) | pIC50 (Cathepsin K [9]) | pKi (Cathepsin K [9]) | k off [10] | k on [10]
7.30 | 5.85 | 7.10 | 2 h | 38% | 6.64 | N#CN1CCC(NS(=O)(=O)c2ccccc2)C1 (stereo not given) |  |  |  |  | 7.74 | 7.09 | 7.05 | 0.0019 s⁻¹ | 19900 M⁻¹ s⁻¹
7.15 | 6.60 | 6.19 |  |  |  | N#CN1CC(CNC(=O)c2ccccc2)C1 |  |  |  |  |  |  |  |  | 
7.70 | 6.52 | 7.30 |  |  |  | N#CN1CC(CNS(=O)(=O)c2ccccc2)C1 |  |  |  |  |  | 7.77 | 7.70 | 0.0028 s⁻¹ | 141000 M⁻¹ s⁻¹
7.00 | 5.96 | 6.82 |  |  |  | N#CN1CCC(COCc2ccccc2)C1 (stereo not given) |  |  |  |  |  |  |  |  | 
7.70 | 6.30 | 7.00 |  |  |  | N#CN1CC(OCC2CCCCC2)C1 |  |  |  |  |  |  |  |  | 
7.00 | 5.70 | 6.37 |  |  |  | N#CN1CCC1 | 6.32 | < 4.00 | 6.35 | 6.06 |  |  |  |  | 
7.40 | 6.30 | 7.00 |  |  |  | N#CN1CC(OCc2ccccc2)C1 |  |  |  |  |  |  |  |  | 
